Measurements from different studies.
Protocols differ between the studies behind these lines.
Target: Serine/threonine-protein kinase SIK2 (SIK2, Homo sapiens, UniProt Q9H0K1)

SMILES | effect on | mode | method | concentration | endpoint | value
O=C(NCc1ncc(C(F)(F)F)cc1Cl)c1ccc2c(c1)C1(CCS(=O)(=O)CC1)[C@H](C1CC1)N2S(=O)(=O)c1ccc(F)cc1 | cell-free assay |  | competition with immobilised ligand | 1 µM | remaining binding | 96%
COc1ncccc1-c1cnn2ccc(N3CCN(C(=O)OC(C)C)CC3)nc12 | binding |  | competition with immobilised ligand | 1 µM | remaining binding | 50%
Cn1cc(-c2cc(F)cc(N3CCn4c(cc5c4CCCC5)C3=O)c2CO)cc(Nc2ccc(N3CCN(C4COC4)CC3)cn2)c1=O | enzyme activity | inhibitor |  | 0.1 µM | inhibition | 13%
Cn1cncc1[C@](O)(COc1ccc(C#N)cc1-c1ccc(OC(F)(F)F)cc1)c1ccc(C#N)cc1 | cell-free assay |  | competition with immobilised ligand | 1 µM | remaining binding | 95%
O=c1[nH]c2ccccc2n1C1CCN(Cc2ccc(-c3[nH]c4cc5ncnc5cc4nc3-c3ccccc3)cc2)CC1 | cell-free assay |  |  | 0.5 µM | remaining signal | 114%
Cc1nn(C)cc1-c1nc2c(N3CCN(Cc4ccc(Cl)cc4)CC3)c(Cl)cnc2[nH]1 | binding |  | competition with immobilised ligand | 1 µM | remaining binding | 36%
CC(C)(C)c1cc(C=C(C#N)C#N)cc(Br)c1O | enzyme activity | inhibitor |  | 0.5 µM | remaining activity | 115%
Cn1cc(-c2cccc(N3CCc4c(sc5c4CC(C)(C)C5)C3=O)c2CO)cc(Nc2ccncn2)c1=O | enzyme activity | inhibitor |  | 1 µM | inhibition | 4%
